Measured values taken from ChEMBL document CHEMBL1126729, “Quinolone antibacterials: synthesis and biological activity of carbon isosteres of the 1-piperazinyl and 3-amino-1-pyrrolidinyl side chains” (J Med Chem, 1993).
In brackets after ≈: the same amount, converted by molar mass.

Key:
Format in all cases: functional
[1] = test system: Mus musculus; assay: Protective dose in vivo was determined in acute, lethal systemic infections in female Charles River CD-1 mice against Streptococcus pyogenes C-203; settings: read-out: PD50
Procedure, shortened: (§1)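 Female Charles River CD-1 mice with an acute, lethal systemic infection received a single compound dose at the time of challenge. The median protective dose (PD50, mg/kg) was taken as the read-out.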

[2] = Geometric mean of MIC was determined in vitro against gram-negative strains using standard microtitration techniques
Procedure, shortened: (§2)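 Per-compound geometric means of the microtitration MICs (μg/mL), calculated separately across the Gram-negative strains and the Gram-positive strains. Pseudomonas aeruginosa is excluded from the Gram-negative mean.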

[3] = target: DNA gyrase (Escherichia coli, UniProt P0AES4+P0AES6); assay: Inhibition of the gyrase mediated cleavage of supercoiled DNA
[4] = test system: Mus musculus; assay: Protective dose in vivo was determined in acute, lethal systemic infections in female Charles River CD-1 mice against Escherichia coli Vogel; settings: read-out: PD50; procedure, shortened: as §1
[5] = test system: Bacteria; assay: Geometric mean of MIC was determined in vitro against gram-positive strains using standard microtitration techniques; procedure, shortened: as §2
[6] = test system: Streptococcus pyogenes; assay: (§3) Antibacterial activity was tested in vitro against Streptococcus pyogenes C-203 using standard microtitration techniques
Procedure, shortened: (§4)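 MIC (μg/mL) by standard broth microtitration, as part of a panel of six Gram-negative and five Gram-positive organisms.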

[7] = test system: Staphylococcus aureus; assay: (§5) Antibacterial activity was tested in vitro against Staphylococcus aureus UC-76 using standard microtitration techniques; procedure, shortened: as §4
[8] = test system: Providencia rettgeri; assay: Antibacterial activity was tested in vitro against M-1771 strain of Providencia rettgeri using standard microtitration techniques
Procedure, shortened: (§6)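 Broth microtitration MIC testing against a panel of six Gram-negative and five Gram-positive bacterial strains. Values are given as MIC in μg/mL.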

[9] = test system: Enterococcus faecalis; assay: Antibacterial activity was tested in vitro against Enterococcus faecalis MGH-2 using standard microtitration techniques; procedure, shortened: as §6
[10] = test system: Staphylococcus aureus; assay: Antibacterial activity was tested in vitro against Staphylococcus aureus H-288 using standard microtitration techniques; procedure, shortened: as §6
[11] = test system: Streptococcus pneumoniae; assay: Antibacterial activity was tested in vitro against Streptococcus pneumoniae SV-1 using standard microtitration techniques; procedure, shortened: as §6
[12] = test system: Escherichia coli; assay: Antibacterial activity was tested in vitro against Escherichia coli Vogel using standard microtitration techniques; procedure, shortened: as §6
[13] = test system: Pseudomonas aeruginosa; assay: Antibacterial activity was tested in vitro against Pseudomonas aeruginosa UI-18 using standard microtitration techniques; procedure, shortened: as §6
[14] = test system: Enterobacter cloacae; assay: Antibacterial activity was tested in vitro against […] MA-2646 using standard microtitration techniques; procedure, shortened: as §6
[15] = test system: Escherichia coli; assay: Antibacterial activity was tested in vitro against Escherichia coli H-560 using standard microtitration techniques; procedure, shortened: as §6
[16] = test system: Klebsiella pneumoniae; assay: Antibacterial activity was tested in vitro against Klebsiella pneumoniae MGH-2 using standard microtitration technique; procedure, shortened: as §6
[17] = test system: Klebsiella pneumoniae; assay: Antibacterial activity was tested in vitro against Klebsiella pneumoniae MGH-2 using standard microtitration techniques; procedure, shortened: as §4
[18] = test system: Staphylococcus aureus; assay: as §5; procedure, shortened: as §6; remark: listed apart in the source
[19] = test system: Mus musculus; assay: Protective dose in vivo was determined in acute, lethal systemic infections in female Charles River CD-1 mice against Streptococcus pyogenes C-203; 50/45.; settings: read-out: PD50
[20] = test system: Streptococcus pyogenes; assay: as §3; procedure, shortened: as §6; remark: listed apart in the source
[21] = test system: Mus musculus; assay: Protective dose in vivo was determined in acute, lethal systemic infections in female Charles River CD-1 mice against Escherichia coli Vogel; 6/1.1.; settings: read-out: PD50

Row | Compound | ED50 [1] | MIC [2] | IC50 [3] | ED50 [4] | MIC [5] | MIC [6] | MIC [7] | MIC [8] | MIC [9] | MIC [10] | MIC [11] | MIC [12] | MIC [13] | MIC [14] | MIC [15] | MIC [17] | also measured
1 | NC1CCN(c2cc3c(cc2F)c(=O)c(C(=O)O)cn3C2CC2)C1 (stereo not given) | 97 mg/kg | 0.04 µg/mL (≈ 0.121 µM) | 7.85 µM | 3.4 mg/kg | 0.09 µg/mL (≈ 0.272 µM) | – | – | – | – | – | – | – | – | – | – | – | –
2 | O=C(O)c1cn(C2CC2)c2cc(C3CCNCC3)c(F)cc2c1=O | – | 0.3 µg/mL (≈ 0.908 µM) | 11.5 µM | 13.8 mg/kg | 1.8 µg/mL (≈ 5.45 µM) | 0.4 µg/mL (≈ 1.21 µM) | 0.8 µg/mL (≈ 2.42 µM) | 0.8 µg/mL (≈ 2.42 µM) | 3.1 µg/mL (≈ 9.38 µM) | 6.3 µg/mL (≈ 19.1 µM) | 3.1 µg/mL (≈ 9.38 µM) | 0.2 µg/mL (≈ 0.605 µM) | 1.6 µg/mL (≈ 4.84 µM) | 0.2 µg/mL (≈ 0.605 µM) | 0.2 µg/mL (≈ 0.605 µM) | – | MIC [16]: 0.4 µg/mL (≈ 1.21 µM)
3 | NC1CCN(c2nc3c(cc2F)c(=O)c(C(=O)O)cn3C2CC2)C1 (stereo not given) | 32 mg/kg | 0.02 µg/mL (≈ 0.0602 µM) | 9.03 µM | 2 mg/kg | 0.1 µg/mL (≈ 0.301 µM) | – | – | – | – | – | – | – | – | – | – | – | –
4 | NC1C=C(c2cc3c(cc2F)c(=O)c(C(=O)O)cn3C2CC2)CC1 (stereo not given) | – | 0.13 µg/mL (≈ 0.396 µM) | 8.53 µM | 5.2 mg/kg | 0.35 µg/mL (≈ 1.07 µM) | 0.2 µg/mL (≈ 0.609 µM) | – | 0.2 µg/mL (≈ 0.609 µM) | 0.8 µg/mL (≈ 2.44 µM) | 0.8 µg/mL (≈ 2.44 µM) | 0.4 µg/mL (≈ 1.22 µM) | 0.1 µg/mL (≈ 0.305 µM) | 0.8 µg/mL (≈ 2.44 µM) | 0.1 µg/mL (≈ 0.305 µM) | 0.1 µg/mL (≈ 0.305 µM) | 0.2 µg/mL (≈ 0.609 µM) | MIC [18]: 0.1 µg/mL (≈ 0.305 µM)
5 | O=C(O)c1cn(-c2ccc(F)cc2F)c2nc(C3=CCNCC3)c(F)cc2c1=O | – | 0.15 µg/mL (≈ 0.374 µM) | 12.5 µM | – | 0.53 µg/mL (≈ 1.32 µM) | 0.4 µg/mL (≈ 0.997 µM) | 0.2 µg/mL (≈ 0.498 µM) | 0.4 µg/mL (≈ 0.997 µM) | 1.6 µg/mL (≈ 3.99 µM) | 0.8 µg/mL (≈ 1.99 µM) | 0.4 µg/mL (≈ 0.997 µM) | 0.1 µg/mL (≈ 0.249 µM) | 1.6 µg/mL (≈ 3.99 µM) | 0.1 µg/mL (≈ 0.249 µM) | 0.1 µg/mL (≈ 0.249 µM) | 0.2 µg/mL (≈ 0.498 µM) | –
6 | NC1C=C(c2nc3c(cc2F)c(=O)c(C(=O)O)cn3-c2ccc(F)cc2F)CC1 (stereo not given) | – | 0.07 µg/mL (≈ 0.174 µM) | 15.7 µM | – | 0.09 µg/mL (≈ 0.224 µM) | – | 0.025 µg/mL (≈ 0.0623 µM) | 0.2 µg/mL (≈ 0.498 µM) | 0.2 µg/mL (≈ 0.498 µM) | 0.1 µg/mL (≈ 0.249 µM) | 0.1 µg/mL (≈ 0.249 µM) | 0.05 µg/mL (≈ 0.125 µM) | 1.6 µg/mL (≈ 3.99 µM) | 0.05 µg/mL (≈ 0.125 µM) | 0.025 µg/mL (≈ 0.0623 µM) | 0.1 µg/mL (≈ 0.249 µM) | ED50 [19]: 50 mg/kg; MIC [20]: 0.1 µg/mL (≈ 0.249 µM); ED50 [21]: 6 mg/kg
7 | O=C(O)c1cn(C2CC2)c2cc(C3=CCNCC3)c(F)cc2c1=O | > 100 mg/kg | 0.04 µg/mL (≈ 0.122 µM) | 2.74 µM | 1.7 mg/kg | 0.46 µg/mL (≈ 1.4 µM) | 0.4 µg/mL (≈ 1.22 µM) | 0.1 µg/mL (≈ 0.305 µM) | 0.1 µg/mL (≈ 0.305 µM) | 0.8 µg/mL (≈ 2.44 µM) | 0.8 µg/mL (≈ 2.44 µM) | 0.8 µg/mL (≈ 2.44 µM) | 0.025 µg/mL (≈ 0.0761 µM) | 0.8 µg/mL (≈ 2.44 µM) | 0.025 µg/mL (≈ 0.0761 µM) | 0.013 µg/mL (≈ 0.0396 µM) | 0.1 µg/mL (≈ 0.305 µM) | –
8 | O=C(O)c1cn(C2CC2)c2nc(C3=CCNCC3)c(F)cc2c1=O | 42 mg/kg | 0.03 µg/mL (≈ 0.0911 µM) | 11.5 µM | 0.5 mg/kg | 0.6 µg/mL (≈ 1.82 µM) | 0.4 µg/mL (≈ 1.21 µM) | 0.2 µg/mL (≈ 0.607 µM) | 0.05 µg/mL (≈ 0.152 µM) | 0.8 µg/mL (≈ 2.43 µM) | 1.6 µg/mL (≈ 4.86 µM) | 0.8 µg/mL (≈ 2.43 µM) | 0.013 µg/mL (≈ 0.0395 µM) | 0.2 µg/mL (≈ 0.607 µM) | 0.025 µg/mL (≈ 0.0759 µM) | 0.013 µg/mL (≈ 0.0395 µM) | 0.05 µg/mL (≈ 0.152 µM) | –
9 | NC1C=C(c2nc3c(cc2F)c(=O)c(C(=O)O)cn3C2CC2)CC1 (stereo not given) | 50 mg/kg | 0.07 µg/mL (≈ 0.213 µM) | 11.5 µM | 1.2 mg/kg | 0.35 µg/mL (≈ 1.06 µM) | 0.4 µg/mL (≈ 1.21 µM) | 0.1 µg/mL (≈ 0.304 µM) | 0.1 µg/mL (≈ 0.304 µM) | 0.4 µg/mL (≈ 1.21 µM) | 0.8 µg/mL (≈ 2.43 µM) | 0.4 µg/mL (≈ 1.21 µM) | 0.05 µg/mL (≈ 0.152 µM) | 0.8 µg/mL (≈ 2.43 µM) | 0.05 µg/mL (≈ 0.152 µM) | 0.05 µg/mL (≈ 0.152 µM) | 0.1 µg/mL (≈ 0.304 µM) | –
10 | O=C(O)c1cn(-c2ccc(F)cc2F)c2nc(N3CCNCC3)c(F)cc2c1=O | 2.4 mg/kg | 0.4 µg/mL (≈ 0.989 µM) | – | – | 0.2 µg/mL (≈ 0.495 µM) | – | – | – | – | – | – | – | – | – | – | – | –
11 | O=C(O)c1cn(C2CC2)c2nc(N3CCNCC3)c(F)cc2c1=O | 63 mg/kg | 0.05 µg/mL (≈ 0.15 µM) | > 75.2 µM | 0.7 mg/kg | 1.2 µg/mL (≈ 3.61 µM) | – | – | – | – | – | – | – | – | – | – | – | –
12 | O=C(O)c1cn(C2CC2)c2cc(N3CCNCC3)c(F)cc2c1=O [CIPROFLOXACIN] | > 260 mg/kg | 0.05 µg/mL (≈ 0.151 µM) | – | 1.2 mg/kg | 0.6 µg/mL (≈ 1.81 µM) | – | – | – | – | – | – | – | – | – | – | – | –
13 | NC1CCN(c2nc3c(cc2F)c(=O)c(C(=O)O)cn3-c2ccc(F)cc2F)C1 (stereo not given) [TOSUFLOXACIN] | 5.7 mg/kg | 0.03 µg/mL (≈ 0.0742 µM) | 7.42 µM | 0.6 mg/kg | 0.04 µg/mL (≈ 0.0989 µM) | – | – | – | – | – | – | – | – | – | – | – | –
